Structures are written as SMILES. ≈ marks a conversion by molar mass, not a printed value. Where only a bound is given, the exact number is not on record here.

Common to all, as to assay type: functional
The subject of test [1] is Cercospora beticola. Briefly: Antifungal activity against Cercospora beticola assessed as inhibition of mycelia elongation rate at 50 ppm after 48 hrs relative to control. In outline:
(§1)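 This was a mycelial growth assay on potato glucose agar. Samples were dissolved in DMF at 500 mg/L (stock), and 1 part solution was mixed with 9 parts thawed medium at 50 °C before plating. Solidified plates were inoculated with a 4 mm mycelium disk, inverted and incubated at 28 °C for 48 h. Medium without sample served as blank. Mycelial elongation radius was measured, in triplicate.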

Test [2] is described as follows: Antifungal activity against Physalospora pyricola assessed as inhibition of mycelia elongation rate at 50 ppm after 48 hrs relative to control. To be noted: Botryosphaeria berengeriana. In outline: as §1
Test [3] concerns Staphylococcus aureus. Briefly: Antibacterial activity against Staphylococcus aureus ATCC 6538 assessed as growth inhibition after 24 hrs by two-fold serial dilution method. The following applies: ATCC 6538, 24 h. In outline:
(§2)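 MICs were determined by two-fold serial dilution in nutrient broth, following CLSI. The inoculum came from 24 h bacterial cultures on nutrient agar at 37 ± 1 °C and was adjusted in sterile saline to 1×10⁴–10⁵ CFU/mL. Tubes were incubated at 37 ± 1 °C. MIC was read visually after 24 h, with kanamycin as the reference standard.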

Test [4] has as its system Bacillus spizizenii. Briefly: Antibacterial activity against Bacillus subtilis ATCC 6633 assessed as growth inhibition after 24 hrs by two-fold serial dilution method. To be noted: ATCC 6633, 24 h. In outline: as §2
Test [5] concerns Pseudomonas fluorescens. Briefly: Antibacterial activity against Pseudomonas fluorescens ATCC 13525 assessed as growth inhibition after 24 hrs by two-fold serial dilution method. The following applies: ATCC 13525, 24 h. In outline: as §2
In test [6] the test system is Fusarium oxysporum. Briefly: Antifungal activity against Fusarium oxysporum assessed as inhibition of mycelia elongation rate at 50 ppm after 48 hrs relative to control. In outline:
as §1

In test [7] the test system is Escherichia coli. The test is described as follows: Antibacterial activity against Escherichia coli ATCC 35218 assessed as growth inhibition after 24 hrs by two-fold serial dilution method. To be noted: ATCC 35218, 24 h. In outline: as §2
The nature of test [8]: Antifungal activity against Gibberella saubinettii assessed as inhibition of mycelia elongation rate at 50 ppm after 48 hrs relative to control. The following applies: Fusarium graminearum. In outline:
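Poisoned-agar mycelial growth test: sample dissolved in DMF at 500 mg/L, 1 mL mixed into 9 mL thawed potato glucose agar at 50 °C and poured into plates. A 4 mm mycelium disk was placed on each plate, inverted, incubated 28 °C for 48 h. Mycelial elongation radius (mm) measured against a sample-free medium blank; three replicates.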

Test [9] deals with Rhizoctonia solani. The test is described as follows: Antifungal activity against Rhizoctonia solani assessed as inhibition of mycelia elongation rate at 50 ppm after 48 hrs relative to control. The gist of the method: as §1

Turning to `Cc1ccc(CSc2nnc(CSc3nc4nc(C)cc(C)n4n3)s2)cc1`, the inhibition (as a rule, the change of the read-out against control, counted positive when it falls) at 50 ppm in test [1] was determined as 38%; in [6], 65%; in test [9], 57%. In addition, the figures for the inhibition in test [2] and in test [8] were 74% and 32%, respectively. Further, the MIC (usually the lowest concentration that inhibits growth of the organism) was more than 100 µg/mL in test [3], more than 100 µg/mL in test [4], 50 µg/mL (≈ 121 µM) in [5] and 12.5 µg/mL (≈ 30.2 µM) in [7].
For `Cc1cc(C)n2nc(SCc3nnc(SCc4ccccc4Br)s3)nc2n1`, the inhibition at 50 ppm in test [1] turned out to be 45%; in test [6] it was 40%; in test [9] it was 63%. The inhibition in test [2] is 75%; in test [8], 44%. The MIC in test [3] was more than 100 µg/mL; in test [4], more than 100 µg/mL; in [5], 25 µg/mL (≈ 52.1 µM); in test [7], 12.5 µg/mL (≈ 26.1 µM).
On to `Cc1cc(C)n2nc(SCc3nnc(SCc4c(F)cccc4F)s3)nc2n1`, for which the inhibition at 50 ppm in test [1] is 60%; in test [6] it was 36%; in test [9] it was 83%. Moreover, the results for the inhibition in test [2] and in test [8] were 73% and 33%, respectively. For the same compound, the MIC was more than 100 µg/mL in test [3], 50 µg/mL (≈ 115 µM) in [4], 6.25 µg/mL (≈ 14.3 µM) in test [5] and 12.5 µg/mL (≈ 28.6 µM) in test [7].
Turning to `Cc1ccc(CSc2nnc(CSc3nc4nc(C)cc(C)n4n3)s2)c([N+](=O)[O-])c1`, the results for the inhibition at 50 ppm in test [1], in test [6] and in test [9] were 64%, 54% and 80%, respectively. Also, the inhibition was found to be 78% in test [2] and 66% in test [8]. Besides, the MIC in [3] is 25 µg/mL (≈ 54.4 µM); in test [4] it was 25 µg/mL (≈ 54.4 µM); in test [5], 1.56 µg/mL (≈ 3.39 µM); in [7], 12.5 µg/mL (≈ 27.2 µM).
Regarding `Cc1cc(C)n2nc(SCc3nnc(SCc4cc(F)cc(F)c4)s3)nc2n1`, the inhibition at 50 ppm in test [1] was determined as 61%; in [6], 38%; in [9], 75%. For the same compound, the inhibition in test [2] was determined as 68%; in test [8] it was 41%. Also, the MIC is more than 100 µg/mL in test [3], 50 µg/mL (≈ 115 µM) in test [4], 12.5 µg/mL (≈ 28.6 µM) in [5] and 25 µg/mL (≈ 57.3 µM) in test [7].
Consider `Cc1cc(C)n2nc(SCc3nnc(SCc4cccc(Cl)c4)s3)nc2n1`, for which the inhibition at 50 ppm was 57% in test [1], 57% in [6] and 53% in test [9]. The inhibition in test [2] was 66%; in test [8], 15%. In addition, the MIC was more than 100 µg/mL in [3], 50 µg/mL (≈ 115 µM) in test [4], 100 µg/mL (≈ 230 µM) in test [5] and 25 µg/mL (≈ 57.5 µM) in test [7].
In the case of `Cc1cc(C)n2nc(SCc3nnc(SCc4ccc(F)cc4)s3)nc2n1`, the inhibition at 50 ppm amounted to 60% in test [1], 42% in test [6] and 55% in test [9]. Besides, the results for the inhibition in test [2] and in test [8] were 79% and 18%, respectively. The MIC in test [3] was more than 100 µg/mL; in [4], 50 µg/mL (≈ 119 µM); in test [5] it was 50 µg/mL (≈ 119 µM); in [7], 12.5 µg/mL (≈ 29.9 µM).
For the compound `COc1cccc(CSc2nnc(CSc3nc4nc(C)cc(C)n4n3)s2)c1`, the inhibition at 50 ppm in test [1] was determined as 62%; in test [6], 44%; in [9], 49%. The inhibition in test [2] is 69%; in test [8], 67%. Moreover, the MIC was 12.5 µg/mL (≈ 29 µM) in [3], 50 µg/mL (≈ 116 µM) in [4], more than 100 µg/mL in test [5] and 25 µg/mL (≈ 58.1 µM) in test [7].
Regarding `Cc1cc(C)n2nc(SCc3nnc(SCc4ccc(Br)cc4)s3)nc2n1`, the inhibition at 50 ppm in test [1] is 43%; in [6] it was 62%; in [9], 51%. Further, the figures for the inhibition in test [2] and in test [8] were 76% and 25%, respectively. Moreover, the MIC was more than 100 µg/mL in test [3], more than 100 µg/mL in [4], 100 µg/mL (≈ 209 µM) in test [5] and 12.5 µg/mL (≈ 26.1 µM) in test [7].
Consider `Cc1cc(C)n2nc(SCc3nnc(SCc4ccc(Br)cc4F)s3)nc2n1`, for which the inhibition at 50 ppm came to 62% in [1], 38% in test [6] and 75% in test [9]. The values for the inhibition in test [2] and in [8] were 82% and 35%, respectively. Moreover, the MIC in test [3] is more than 100 µg/mL; in test [4], 50 µg/mL (≈ 101 µM); in [5] it was 12.5 µg/mL (≈ 25.1 µM); in test [7] it was 6.25 µg/mL (≈ 12.6 µM).
As to `Cc1cc(C)n2nc(SCc3nnc(SCc4ccccc4F)s3)nc2n1`, the figures for the inhibition at 50 ppm in test [1], in test [6] and in [9] were 39%, 55% and 68%, respectively. Further, the values for the inhibition in [2] and in test [8] were 78% and 45%, respectively. Moreover, the MIC was more than 100 µg/mL in test [3], more than 100 µg/mL in [4], 25 µg/mL (≈ 59.7 µM) in [5] and 12.5 µg/mL (≈ 29.9 µM) in test [7].
As to `Cc1cc(C)n2nc(SCc3nnc(SCc4ccccc4Cl)s3)nc2n1`, the inhibition at 50 ppm turned out to be 43% in test [1], 40% in [6] and 61% in test [9]. Also, the inhibition in test [2] turned out to be 77%; in test [8] it was 45%. For the same compound, the MIC is more than 100 µg/mL in test [3], more than 100 µg/mL in test [4], 100 µg/mL (≈ 230 µM) in test [5] and 12.5 µg/mL (≈ 28.7 µM) in test [7].
As for `Cc1cc(C)n2nc(SCc3nnc(SCc4cccc(Br)c4)s3)nc2n1`, the inhibition at 50 ppm in test [1] is 77%; in [6] it was 56%; in test [9], 67%. The inhibition in [2] turned out to be 58%; in [8], 47%. For the same compound, the MIC was more than 100 µg/mL in test [3], 12.5 µg/mL (≈ 26.1 µM) in test [4], 50 µg/mL (≈ 104 µM) in test [5] and 50 µg/mL (≈ 104 µM) in test [7].
`Cc1cc(C)n2nc(SCc3nnc(SCc4ccc(C)c([N+](=O)[O-])c4)s3)nc2n1`: the figures for the inhibition at 50 ppm in test [1], in test [6] and in [9] were 78%, 40% and 89%, respectively. In addition, the inhibition was determined as 68% in test [2] and 41% in test [8]. Besides, the MIC in [3] was more than 100 µg/mL; in test [4], 12.5 µg/mL (≈ 27.2 µM); in test [5], 12.5 µg/mL (≈ 27.2 µM); in [7] it was 25 µg/mL (≈ 54.4 µM).

The record behind these values is ChEMBL document CHEMBL2384957, “Synthesis and antimicrobical evaluation of a novel class of 1,3,4-thiadiazole: derivatives bearing 1,2,4-triazolo[1,5-a]pyrimidine moiety” (2013).
